From PMC9326885 (Journal of Food and Drug Analysis, 2017)
Counter-ions that a name gives are not always drawn. Marks after values point to notes of the source that are not given here.

Key:
[1] = Effect of intravenous IS on the elimination of intravenous PSP in rats; type: in vivo, rat; settings: for AUC(0-t) / clearance / MRT: male, Sprague-Dawley, rat, serum, iv, 5 mg/kg, mean ± S.E., n = 6; for AUC(0-t): AUC0-1440, area under concentration-time curve to 1440 min; for clearance: Cl, the clearance; for MRT: the mean residence time
Summary of the method: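 Male Sprague–Dawley rats (370–420 g), fasted 12 h, received IV PSP 5.0 mg/kg with or without IV IS 10.0 mg/kg in a crossover design with a 1-week washout. Blood was drawn at 30–1440 min and serum was deproteinized with methanol and basified with NaOH. Absorbance was read at 560 nm (calibration 0.39–12.5 μg/mL). Noncompartmental analysis; paired t-test.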

[2] = Effect of oral indican on the pharmacokinetics of oral MTX in rats; type: in vivo, rat; settings: mean ± S.E., n = 5; for MRT: male, Sprague-Dawley, rat, serum, po, the mean residence time
Summary of the method: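 Male Sprague–Dawley rats (330–400 g), fasted 12 h, were given oral MTX 5.0 mg/kg alone or with oral indican 20.0 or 40.0 mg/kg in a parallel design. Serum MTX was measured by fluorescence polarization immunoassay (calibrated 0–1.0 μmol/L, LLOQ 0.01 μmol/L). Noncompartmental analysis: Cmax observed, AUC by trapezoidal rule to last point. Groups compared by one-way ANOVA with Scheffe's test.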

[3] = by OATs- and MRPs-mediated transports; cited from earlier work
[4] = intravenous bolus of PSP 5.0 mg/kg alone
[5] = intravenous bolus of PSP 5.0 mg/kg with intravenous bolus of IS 10.0 mg/kg

O=S(=O)(O)Oc1c[nH]c2ccccc12 [IS, indoxyl sulfate]
Effect on the elimination of PSP (serum profiles) ([1]; intravenous IS 10.0 mg/kg with intravenous PSP 5.0 mg/kg): inhibited

CN(Cc1cnc2nc(N)nc(N)c2n1)c1ccc(C(=O)N[C@@H](CCC(=O)O)C(=O)O)cc1 [MTX, Methotrexate]
MRT ([2]; 5 mg/kg, oral MTX 5.0 mg/kg alone): 5.26 h | MRT ([2]; oral MTX 5.0 mg/kg coadministered with indican 20.0 mg/kg): 17 h | MRT ([2]; oral MTX 5.0 mg/kg coadministered with indican 40.0 mg/kg): 16 h | AUC0-2880, area under concentration-time curve to 2880 min ([2]; oral MTX 5.0 mg/kg alone): 63.6 ± 6.9^a μmole•min/L | Fraction of MTX excreted via urine [3]: More than 80%

O=S1(=O)OC(c2ccc(O)cc2)(c2ccc(O)cc2)c2ccccc21 [PSP, phenolsulfonphthalein]
AUC(0-t) [1, 4]: 21300 ng·h/mL | AUC(0-t) [1, 5]: 64700 ng·h/mL | clearance [1, 4]: 3.1 ± 0.4 mL/min/kg | clearance [1, 5]: 1 ± 0.3 mL/min/kg | MRT [1, 4]: 6.67 h | MRT [1, 5]: 9.54 h
